Source: PubChem
This is a sample that favours compounds with a hit; in the whole collection about 3.1% have one here.
OX1R antag-1 = antagonists of human orexin 1 receptor. O43613. CHO/OX1R cells, Fluo-8 calcium fluorescence, orexin A. inhibition, % at 5 µM. hit rate 0.43% among 330,000. AID 434989;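 active = inhibition above its plate's threshold, mean inhibition of all tested compounds on the plate plus 3 SD, cut at about 37% in these data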;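 note: 0% = orexin A challenge wells and 100% = SB-334867-A antagonist wells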
CHO parental Ca = counter-screen: ATP calcium response change in parental CHO cells; parental CHO-K1, ATP-induced calcium, Fluo-8 fluorescence; inhibition, % at 5.6 µM; hit rate 0.63% among 330,000; AID 463079;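 active = inhibition above that plate's mean sample inhibition plus 3 SD, cut at about 26% in these data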;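 note: 0% = ATP-challenged DMSO wells and 100% = DMSO wells without ATP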
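Material: parental CHO cells / Compound: single nominal dose of 5.6 µM per compound / Signal: Fluo-8 fluorescence / Replicates: singlicate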
GPR7 antagonist = blocks human GPR7 receptor signaling; GPR7-expressing cells, fluorescence antagonist assay; inhibition, % at 4.4 µM; hit rate 1.1% among 290,000; AID 1861; in the data active = inhibition above about 16%, passing the limit was not always enough;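 note: cells stimulated with the agonist NPW; 0% = agonist with vehicle and 100% = vehicle without agonist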
Target sequence (P48145 whole entry, looked up): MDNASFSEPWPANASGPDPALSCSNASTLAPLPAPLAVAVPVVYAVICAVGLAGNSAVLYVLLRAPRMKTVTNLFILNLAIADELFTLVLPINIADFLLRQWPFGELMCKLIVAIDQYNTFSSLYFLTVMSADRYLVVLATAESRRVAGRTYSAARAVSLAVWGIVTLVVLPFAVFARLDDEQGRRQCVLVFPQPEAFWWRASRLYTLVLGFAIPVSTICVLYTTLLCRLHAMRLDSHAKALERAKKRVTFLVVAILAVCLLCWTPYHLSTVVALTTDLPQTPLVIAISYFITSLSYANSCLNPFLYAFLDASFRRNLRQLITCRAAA
OX1R antag-2 = antagonists of human orexin 1 receptor (OX1R); inhibition, % at 6.6 µM; hit rate 1.8% among 330,000; OX1R-expressing cells, FRET antagonist read-out; in the data active = inhibition mostly above about 38%, no sharp cut-off; inactive = mostly below about 40%;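 note: 0% = agonist challenge alone and 100% = reference antagonist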
GalR3 antagonist = antagonists of human GalR3; O60755; HEK293 GalR3-CNG cAMP membrane potential fluorescence; galR3 body fused to GalR1 C-terminus; inhibition, % at 3 µM; hit rate 0.44% among 360,000;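 active = inhibition above the screen-wide average plus 3 SD, cut at about 13% in these data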;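 note: forskolin and galanin both at EC90 stimulate the cells; cAMP rise reported by CNG channel membrane potential dye signal; 0% = forskolin plus galanin with DMSO and 100% = forskolin alone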
Target sequence (O60755 1-299 limits assumed): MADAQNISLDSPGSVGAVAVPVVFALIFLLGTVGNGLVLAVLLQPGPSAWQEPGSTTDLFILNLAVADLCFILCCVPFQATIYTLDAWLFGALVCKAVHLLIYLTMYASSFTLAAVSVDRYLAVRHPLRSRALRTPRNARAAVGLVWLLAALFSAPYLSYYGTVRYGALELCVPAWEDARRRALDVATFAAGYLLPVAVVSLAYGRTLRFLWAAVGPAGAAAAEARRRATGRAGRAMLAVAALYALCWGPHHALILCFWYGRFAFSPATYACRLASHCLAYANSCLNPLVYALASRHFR
GalR3 antag conf = confirmation of human galanin receptor 3 antagonists | inhibition, % at 3 µM | HEK293 GalR3 CNG cAMP biosensor, membrane potential fluorescence; galR3 fused to GalR1 carboxy tail; challenged with forskolin and galanin at EC90 | hit rate 59% among 1,600 | AID 652245 | shares compounds with GalR3 antagonist;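 active = inhibition above the primary screen's cutoff, the mean inhibition of all screened compounds plus 3 SD, cut at about 13% in these data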;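 note: 0% = forskolin plus galanin and 100% = forskolin alone with DMSO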
CNG parental = acts as nonspecific agonist in parental HEK-CNG cells. shares compounds with GalR3 antagonist. HEK293-CNG parental cells, cAMP membrane potential fluorescence; normalised: DMSO wells 0%, forskolin wells 100%. activation, % at 3 µM. hit rate 10% among 1,600. AID 652268; in the data active = activation above about 1.3%
An asterisk follows results filed as active; · = not tested or not shown; ! = not confirmed by another sample.

SMILES	OX1R antag-1	CHO parental Ca	GPR7 antagonist	OX1R antag-2	GalR3 antagonist	GalR3 antag conf	CNG parental
O=C(OCc1cc(=O)oc2cc(O)ccc12)c1cc(S(=O)(=O)N2CCOCC2)ccc1F	-8	17	·	25	34*	55*	1
COc1ccc(C(O)c2nccc3cc(OC)c(OC)cc23)cc1OC (stereo unspecified)	-24	-10	-21	10	17*	1	0
COc1ccc(-c2cc(C(=O)NCCc3ccc(S(N)(=O)=O)cc3)c3ccccc3n2)cc1	6	-1	-10	23	-2	·	·
O=C(Oc1ccc(C(=S)N2CCOCC2)cc1)c1cccc(Cl)c1	-8	-9	14	5	-8	·	·
c1ccc(CN2CCC(N3CCN(Cc4ccc5c(c4)OCO5)CC3)CC2)cc1	-8	-3	-12	13	40*	0	6.0*
Cc1cccc(C)c1NC(=O)c1cccc2c1C(=O)N(C1CCCCC1)C2	-6	9	12	15	·	·	·
O=C1C=C(O)c2cccc(O)c2C1=O	1	-8	·	20	-7	·	·
Cc1cc(C(=O)Nc2cccc(/C=C/C(=O)O)c2)c(C)o1	7	-1	-3	6	46*	88*	0
Cc1ccc(-n2c(SCc3ccc(C#N)cc3)nnc2-c2ccccn2)cc1	-13	-9	0	16	13*	12	0
Cc1nnc(NC(=O)C(C)Sc2nnc(CCNC(=O)c3ccccc3F)n2C)s1 (stereo unspecified)	-8	-6	-6	7	13*	5	0
O=C(NCc1ccco1)c1sc2ccccc2c1Cl	-22	-34	-2	21	-3	·	·
COc1cccc(CC(=O)N2CCN(C(=O)C(=O)c3ccc(OC)c(OC)c3)CC2)c1	·	·	·	·	-6	·	·
O=C1NC[C@H](Cc2ccccc2)N(CC2CCN(CC3CCCC3)CC2)C1=O	·	·	·	·	-3	·	·
O=C(COn1nnc2ccc(C(F)(F)F)cc21)Nc1c(Cl)cccc1Cl	-48	-26	-13	20	15*	6	0
COc1cccc(CNC(=O)CN2C(=O)COc3ccc(S(=O)(=O)N4CCC(C)CC4)cc32)c1	-39	-27	-18	12	-7	·	·
COC(=O)C1CCN(Cc2ccc(OCCCN3CCN(c4ccc([N+](=O)[O-])cc4)CC3)cc2)CC1	-20	2	-3	42	13*	114*	3.1*
CCCN1C(=O)c2[nH]nc(-c3ccccc3)c2C1c1ccc(C)cc1 (stereo unspecified)	·	·	·	·	-10	·	·
O=c1[nH]c2cccc(Cl)c2c2ccccc12	·	·	·	·	-3	·	·
O=C(Cc1ccc(Cl)cc1Cl)Nc1ccncc1Cl	1	31*	5	22	45*	67*	1
CCCCC[C@@H](/C=C/C1C(=O)C=C[C@H]1C/C=C\CCCC(=O)OC)OC(C)=O (stereo partly specified)	·	·	·	·	59*	90*	0
CCCCNC(=O)N(CC)c1c(N)n(Cc2ccccc2)c(=O)[nH]c1=O	-13	-3	-16	21	13*	3	0
CCOC(=O)[C@]12CCC=C1N(Cc1ccco1)C(=O)[C@H](CC(=O)NCc1ccc(C)o1)C2	·	·	·	·	-4	·	·
Cc1cc(C)nc(N2C(=O)CC(C(=O)O)NC2=NCCc2c[nH]c3ccccc23)n1 (stereo unspecified)	-21	3	-9	9	14*	1	0
Cc1cc(N2CCCC2)ccc1NC(=O)CN1C(=O)NC2(CCCCC2)C1=O	-20	-31	·	6	-2	·	·
N#Cc1ccccc1S(=O)(=O)N1CCN(C(=O)C2CCCCC2)CC1	-21	-8	·	3	-6	·	·
SMILES	OX1R antag-1	CHO parental Ca	GPR7 antagonist	OX1R antag-2	GalR3 antagonist	GalR3 antag conf	CNG parental
CCN1CCc2c(OCc3ccc(C(=O)OC)o3)cccc2C1=O	-16	-17	-14	17	-1	·	·
COc1ccccc1OCC(=O)Nc1c2c(nn1-c1ccc(C)cc1)CS(=O)(=O)C2	-21	6	·	10	0	·	·
Cc1cccc(-n2c(SCC(=O)N3CC(=O)Nc4ccccc43)nc3ccccc3c2=O)c1	-4	-18	16	32	15*	3	1
Cc1[nH]nc(NCCO)c1[N+](=O)[O-]	-8	-14	-7	11	·	69*	-1
CC(C)c1c(O)c2c(n(-c3ccccc3)c1=O)CCCC2	-2	-6	-1	7	·	3	1.9*
COc1ccc(CC(=O)Nc2ccncc2Cl)cc1	18	35*	-3	30	63*	49*	0
O=C(COc1ccc2ccccc2c1Br)Nc1ccncc1	13	41*	14	26	61*	60*	0
COc1cc(C(=O)N/N=C/C2CC=CCC2)cc(OC)c1OC (stereo unspecified)	-18	-5	6	3	13*	1	0
CCOCCCNC(=S)N1CCN(c2nc(-c3ccc(F)cc3)cs2)CC1	9	14	12	6	37*	88*	-1
COc1ccc(CCNC(=O)CSc2ccc(-c3ccco3)nn2)cc1	-18	-16	-4	24	13*	6	0
S=C(NCCCN1CCOCC1)N1CCN(c2nc(-c3ccc(Cl)cc3)cs2)CC1	11	28	5	20	20*	6	-1
O=C(C(=O)N1CCC(Cc2ccccc2)CC1)c1ccccc1	·	·	·	·	16*!	-2	0
Cc1nn(C(C)C(=O)NCc2ccco2)c(=O)c2nn(-c3ccccc3)c(C)c12 (stereo unspecified)	1	-4	-10	2	-8	·	·
O=C(c1ccccn1)N(Cc1cc2ccccc2[nH]c1=O)C1CCCCC1	-23	-25	7	17	4	·	·
COc1cc2cnc(-c3ccsc3)cc2cc1OC	-27	-11	·	14	-5	·	·
CCCNC(=O)/C(C#N)=C1\N=C(NC(=O)c2cccs2)c2ccccc21	3	-2	-4	16	2	·	·
Nc1[nH]c(C(=O)c2ccccc2)c(-c2ccc(Cl)cc2)c1C(=O)NCCc1c[nH]c2ccccc12	·	·	·	·	-5	·	·
CC1(C)CC2CC(C)(CN2S(=O)(=O)c2ccc(C(=O)Nc3cccc(S(=O)(=O)N4CCOCC4)c3)cc2)C1 (stereo unspecified)	2	6	9	7	87*	115*	-2
CCCCn1c(-c2nonc2NC(=O)c2ccccc2Cl)nc2ccccc21	·	·	·	·	19*	0	0
CC(NCC1COc2ccccc2O1)C(=O)NCc1ccccc1 (stereo unspecified)	-11	-9	-5	10	13*	7	0
Cc1cc(N2CCN(S(C)(=O)=O)C[C@H]2C)ccc1N1CCN(Cc2ccccc2)[C@H](C)C1	·	·	·	·	-2	·	·
CCN(CC)S(=O)(=O)c1ccc(/C=C/C(=O)Nc2ccc(Br)cc2F)cc1	-2	9	0	12	59*	99*	0
COc1ccc(/C=C(\C#N)C(=O)N2COCC2(C)C)cc1	-15	-1	3	7	-15	·	·
